According to ChEMBL document CHEMBL1143286, “Discovery of pentacyclic compounds as potent inhibitors of hepatitis C virus NS5B RNA polymerase” (Bioorg Med Chem Lett, 2009):

Columns and labels:
[1] = Inhibition of HCV BK NS5B polymerase deltaC21 mutant; assay type: single protein, NS5B polymerase (HCV isolate BK)
How it was run: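 Purified NS5B enzyme (BK strain, C-terminal 21-residue truncation) assayed for polymerase activity on heterogeneous template RNA, following a modified version of a previously published procedure.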

Hepatitis C virus [2] = experiment: Antiviral activity against HCV assessed as inhibition of viral subgenomic RNA replication in human HuH7 cells by replicon assay in presence of 10% fetal calf serum; assay type: functional, organism-based, Hepacivirus hominis; details: Huh-7
Hepatitis C virus [3] = experiment: Antiviral activity against HCV assessed as inhibition of viral subgenomic RNA replication in human HuH7 cells by replicon assay in presence of 50% normal human serum; assay type: functional, organism-based, Hepacivirus hominis, Huh-7
Hepatitis C virus [4] = experiment: Ratio of EC50 for HCV RNA replication in human HuH7 cells in presence of 50% normal human serum to EC50 for HCV RNA replication in human HuH7 cells in presence of 10% fetal calf serum; assay type: functional, Hepacivirus hominis, Huh-7
Plasma = experiment: Protein binding in human plasma; assay type: ADME, cell-free

Structure (SMILES) | IC50 [1] | EC50 (Hepatitis C virus [2]) | EC50 (Hepatitis C virus [3]; Hepatitis C virus, Huh-7) | Ratio EC50 (Hepatitis C virus [4]) | EC50 (Hepatitis C virus [3]; huh-7) | Activity (Plasma)
COc1ccc2c(c1)[C@@H]1[C@@H](CCN1CCN(C)C)Cn1c-2c(C2CCCCC2)c2ccc(C(=O)O)cc21 | 21 nM | 150 nM | 270 nM | – | – | –
COc1ccc2c(c1)[C@H]1[C@@H](CCN1C(=O)CN(C)C)Cn1c-2c(C2CCCCC2)c2ccc(C(=O)O)cc21 | 23 nM | 32 nM | 110 nM | – | – | –
COc1ccc2c(c1)[C@H]1[C@@H](CCN1CCN(C)C)Cn1c-2c(C2CCCCC2)c2ccc(C(=O)O)cc21 (stereo in doubt; 8b) | 8 nM | 25 nM | 63 nM | 2.5 | – | –
CN(C)CCN1CCn2c(c(C3CCCCC3)c3ccc(C(=O)O)cc32)-c2ccccc2C1 | 27 nM | 140 nM | 850 nM | – | – | –
CN1CC[C@@H]2c3ccccc3-c3c(C4CCCCC4)c4ccc(C(=O)O)cc4n3C[C@@H]21 | 20 nM | 1200 nM | 3800 nM | 3 | – | –
CN(C)CC(=O)N1CC[C@H]2Cn3c(c(C4CCCCC4)c4ccc(C(=O)O)cc43)-c3ccccc3[C@@H]21 | 31 nM | 170 nM | 210 nM | – | – | –
COc1ccc2c(c1)[C@H]1[C@@H](CCN1CCN(C)C)Cn1c-2c(C2CCCCC2)c2ccc(C(=O)O)cc21 (stereo in doubt; 11) | 4 nM | – | – | – | 49 nM | –
CN(C)[C@H]1C[C@H]2Cn3c(c(C4CCCCC4)c4ccc(C(=O)O)cc43)-c3ccccc3[C@H]2C1 | 30 nM | 130 nM | 890 nM | 7 | – | –
CN(C)CCN1CCn2c(c(C3CCCCC3)c3ccc(C(=O)O)cc32)-c2ccccc21 | 28 nM | 130 nM | 360 nM | – | – | –
CN(C)C(=O)CN1CC[C@H]2Cn3c(c(C4CCCCC4)c4ccc(C(=O)O)cc43)-c3ccccc3[C@@H]21 | 17 nM | 78 nM | 96 nM | – | – | –
CN(C)CCN1CC[C@H]2Cn3c(c(C4CCCCC4)c4ccc(C(=O)O)cc43)-c3ccccc3[C@@H]21 | 20 nM | 32 nM | 98 nM | – | – | 91.5%
O=C(O)c1ccc2c(C3CCCCC3)c3n(c2c1)C[C@@H]1CCN(CCN2CCCCC2)[C@H]1c1ccccc1-3 | 11 nM | 40 nM | 220 nM | – | – | 92%
CN(C)CCCN1CC[C@H]2Cn3c(c(C4CCCCC4)c4ccc(C(=O)O)cc43)-c3ccccc3[C@@H]21 | 24 nM | 58 nM | 80 nM | – | – | –
CN(C)C(=O)Cn1c(-c2ccccc2)c(C2CCCCC2)c2ccc(C(=O)O)cc21 | 430 nM | 1540 nM | 9850 nM | – | – | –
CN(C)CCN1CC[C@H]2Cn3c(c(C4CCCCC4)c4ccc(C(=O)O)cc43)-c3ccccc3[C@H]21 | 30 nM | 260 nM | 620 nM | – | – | –
COc1ccc2c(c1)[C@@H]1[C@H](CCN1CCN(C)C)Cn1c-2c(C2CCCCC2)c2ccc(C(=O)O)cc21 | 312 nM | > 1000 nM | > 1000 nM | – | – | –
O=C(O)c1ccc2c(C3CCCCC3)c3n(c2c1)C[C@@H]1CCN(CCCN2CCCCC2)[C@@H]1c1ccccc1-3 | 11 nM | 53 nM | 110 nM | – | – | –
CN1CC[C@H]2Cn3c(c(C4CCCCC4)c4ccc(C(=O)O)cc43)-c3ccccc3[C@@H]21 | 40 nM | 830 nM | 700 nM | 1 | – | –
COc1ccc2c(c1)[C@H]1[C@@H](CCN1C(=O)OCCN(C)C)Cn1c-2c(C2CCCCC2)c2ccc(C(=O)O)cc21 | 21 nM | 180 nM | 225 nM | – | – | –
CN(C)CCNC(=O)N1CC[C@H]2Cn3c(c(C4CCCCC4)c4ccc(C(=O)O)cc43)-c3ccccc3[C@@H]21 | 24 nM | 630 nM | 480 nM | – | – | –
CN1CC[C@H]2Cn3c(c(C4CCCCC4)c4ccc(C(=O)O)cc43)-c3ccccc3[C@H]21 | 140 nM | 770 nM | 2540 nM | 3 | – | –
